Experimental data as given in PMC4567957 (Bioorganic & medicinal chemistry letters, 2015).
“Also recorded” adds a separate entry of the source. Starred links: 1 amine or outer side, 2 acyl side, 3 side chain; linkers in the order of their positions; H or OH if unused. Positions of bridges follow the written chain, without caps; N, C: chain ends. Non-standard residues stand in square brackets, D forms with d. Residues, ends and D or L forms follow the SMILES beside them. *: point of attachment. CH2CONHCH2CH2NHCOCH2 = O=C(C[*:1])NCCNC(=O)C[*:2]; Propanoyl(3,3-Ph2) = O=C(CC(c1ccccc1)c1ccccc1)*; Pyridine(2,6-diCH2) = c1cc(C[*:1])nc(C[*:2])c1; X2 = O=C(CC(c1ccccc1)(c1ccccc1)c1ccccc1)*; Dip = N[C@H](C(=O)O)C(c1ccccc1)c1ccccc1; X1 = CCCCCCCCCCCCCCCC(=O)NCCOCCOCCN*; mXylylene = c1cc(C[*:1])cc(C[*:2])c1; oXylylene = c1ccc(C[*:2])c(C[*:1])c1; NH(CH2CH2O)2CH2CH2NH2 = NCCOCCOCCN*; pXylylene = c1cc(C[*:2])ccc1C[*:1]; Mpa = O=C(O)CCS

Columns and labels:
human ferroportin-GFP = target: T1, human ferroportin-GFP (Homo sapiens, UniProt Q9NP59); experiment: In vitro ferroportin; type: cell-based; conditions: for bioactivity in Fpn degradation assay (in words): result in words, see Table 1; for times less active than mHS5: versus mHS5
T1 sequence (Q9NP59 1-571): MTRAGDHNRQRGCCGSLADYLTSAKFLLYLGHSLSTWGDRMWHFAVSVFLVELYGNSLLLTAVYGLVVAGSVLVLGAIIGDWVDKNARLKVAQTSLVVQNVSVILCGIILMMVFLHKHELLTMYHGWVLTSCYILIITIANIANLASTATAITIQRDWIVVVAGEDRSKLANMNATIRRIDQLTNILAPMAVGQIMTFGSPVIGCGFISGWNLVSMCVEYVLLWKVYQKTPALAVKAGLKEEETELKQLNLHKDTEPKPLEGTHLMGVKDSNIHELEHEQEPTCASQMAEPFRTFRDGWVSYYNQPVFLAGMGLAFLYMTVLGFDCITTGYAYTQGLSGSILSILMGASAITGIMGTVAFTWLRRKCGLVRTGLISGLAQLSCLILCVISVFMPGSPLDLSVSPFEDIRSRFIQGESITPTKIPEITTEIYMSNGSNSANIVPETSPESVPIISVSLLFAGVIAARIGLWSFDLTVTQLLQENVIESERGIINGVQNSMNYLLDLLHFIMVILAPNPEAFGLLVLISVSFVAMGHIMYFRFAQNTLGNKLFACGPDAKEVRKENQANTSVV

[1] = Plasma stability in freshly prepared mouse plasma; type: in vitro ADME; conditions: 25 μM, 37 °C
Summary of the method: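 Test compound, from a 10 mM DMSO stock, spiked into freshly prepared mouse plasma (final 25 μM) and incubated at 37 °C. Aliquots taken at set time points were quenched in DMSO/acetonitrile (1:1) with 0.1% TFA and centrifuged (13000 rpm, 10 min). Supernatants were analysed by triple-quadrupole LC/MS against a peptide internal standard to follow remaining intact peptide over time.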

C57BL/6 mice = type: in vivo, mouse; conditions: subcutaneous, 50–200 nmoles, 24h post-injection

CC(=O)N[C@@H](CS)C(=O)N[C@@H](Cc1ccccc1)C(=O)N1CCC[C@H]1C(=O)N[C@@H](CCCNC(=N)N)C(=O)N[C@@H](CS)C(=O)N[C@@H](CCCNC(=N)N)C(=O)N[C@@H](Cc1ccccc1)C(=O)N[C@@H](CS)C(N)=O [mHS1] (Ac-CFPRCRFC-NH2; N-terminus and C-terminus assumed)
EC50 (human ferroportin-GFP): > 600 nM | time within which degraded in plasma [1]: ≤ 6 h

CC(=O)N[C@H]1CSCC(=O)NCCNC(=O)CSC[C@@H](C(N)=O)NC(=O)[C@H](Cc2ccccc2)NC(=O)[C@H](CCCNC(=N)N)NC(=O)[C@H](CS)NC(=O)[C@H](CCCNC(=N)N)NC(=O)[C@@H]2CCCN2C(=O)[C@H](Cc2ccccc2)NC1=O [mHS2] (Ac-CFPRCRFC-NH2; linker 1-8 via CH2CONHCH2CH2NHCOCH2; N-terminus and C-terminus assumed)
bioactivity in Fpn degradation assay (in words) (human ferroportin-GFP): inactive

CC(=O)N[C@H]1CSCc2ccc(cc2)CSC[C@@H](C(N)=O)NC(=O)[C@H](Cc2ccccc2)NC(=O)[C@H](CCCNC(=N)N)NC(=O)[C@H](CS)NC(=O)[C@H](CCCNC(=N)N)NC(=O)[C@@H]2CCCN2C(=O)[C@H](Cc2ccccc2)NC1=O [mHS4] (Ac-CFPRCRFC-NH2; linker 1-8 via pXylylene (inferred))
times less active than mHS5 (human ferroportin-GFP): approximately 2 times

CC(=O)N[C@H]1CSCc2ccccc2CSC[C@@H](C(N)=O)NC(=O)[C@H](Cc2ccccc2)NC(=O)[C@H](CCCNC(=N)N)NC(=O)[C@H](CS)NC(=O)[C@H](CCCNC(=N)N)NC(=O)[C@@H]2CCCN2C(=O)[C@H](Cc2ccccc2)NC1=O [mHS6] (Ac-CFPRCRFC-NH2; linker 1-8 via oXylylene; N-terminus and C-terminus assumed)
times less active than mHS5 (human ferroportin-GFP): approximately 2 times

CC(=O)N[C@H]1CSCc2cccc(n2)CSC[C@@H](C(N)=O)NC(=O)[C@H](Cc2ccccc2)NC(=O)[C@H](CCCNC(=N)N)NC(=O)[C@H](CS)NC(=O)[C@H](CCCNC(=N)N)NC(=O)[C@@H]2CCCN2C(=O)[C@H](Cc2ccccc2)NC1=O [mHS7] (Ac-CFPRCRFC-NH2; linker 1-8 via Pyridine(2,6-diCH2); N-terminus and C-terminus assumed)
bioactivity in Fpn degradation assay (in words) (human ferroportin-GFP): inactive

CC(=O)N[C@H]1CSCc2cccc(c2)CSC[C@@H](C(N)=O)NC(=O)[C@H](Cc2ccccc2)NC(=O)[C@H](CCCNC(=N)N)NC(=O)[C@H](CS)NC(=O)[C@H](CCCNC(=N)N)NC(=O)[C@@H]2CCCN2C(=O)[C@H](C(c2ccccc2)c2ccccc2)NC1=O [mHS15] (Ac-C[Dip]PRCRFC-NH2; linker 1-8 via mXylylene; N-terminus and C-terminus assumed)
increase in potency (4Phe→Dpa) (human ferroportin-GFP; mHS5 versus mHS15): 5 ×

CCCCCCCCCCCCCCCCNC(=O)CN(CC(N)=O)C(=O)CCCCCNC(=O)[C@@H]1CSCc2cccc(c2)CSC[C@H](NC(C)=O)C(=O)N[C@@H](C(c2ccccc2)c2ccccc2)C(=O)N2CCC[C@H]2C(=O)N[C@@H](CCCNC(=N)N)C(=O)N[C@@H](CS)C(=O)N[C@@H](CCCNC(=N)N)C(=O)N[C@@H](Cc2ccccc2)C(=O)N1 [mHS17]
in vivo activity (decrease in serum iron) (C57BL/6 mice): no desired biological effect; also recorded: no in vivo potency

N=C(N)NCCC[C@@H]1NC(=O)[C@@H](NC(=O)CC(c2ccccc2)(c2ccccc2)c2ccccc2)CSCc2cccc(c2)CSC[C@@H](C(N)=O)NC(=O)[C@H](Cc2ccccc2)NC(=O)[C@H](CCCNC(=N)N)NC(=O)[C@H](CS)NC1=O [mHS19] (X2-CRCRFC-NH2; linker 1-6 via mXylylene; C-terminus assumed)
EC50 (human ferroportin-GFP): ~100 nM | fold less potent than mHS15 (human ferroportin-GFP; versus mHS15): approximately 2 ×

N=C(N)NCCC[C@@H]1NC(=O)[C@H](CS)NC(=O)[C@H](CCCNC(=N)N)NC(=O)[C@@H]2CCCN2C(=O)[C@H](C(c2ccccc2)c2ccccc2)NC(=O)CCSCc2cccc(c2)CSC[C@@H](C(=O)NCCOCCOCCN)NC(=O)[C@H](Cc2ccccc2)NC1=O [mHS23] ([Mpa][Dip]PRCRFC-{NH(CH2CH2O)2CH2CH2NH2}; linker 1-8 via mXylylene (inferred))
times more active than mHS22 (human ferroportin-GFP; versus AcNH-containing mHS22): approximately 2 times

CCCCCCCCCCCCCCCC(=O)NCCOCCOCCNC(=O)[C@@H]1CSCc2cccc(c2)CSC[C@H](NC(=O)CC(c2ccccc2)c2ccccc2)C(=O)N[C@@H](CCCNC(=N)N)C(=O)N[C@@H](CS)C(=O)N[C@@H](CCCNC(=N)N)C(=O)N[C@@H](Cc2ccccc2)C(=O)N1 [mHS26] ({Propanoyl(3,3-Ph2)}-CRCRFC-X1; linker 1-6 via mXylylene; N-terminus and C-terminus assumed)
in vivo activity (decrease in serum iron) (C57BL/6 mice): no desired biological effect; also recorded: no in vivo potency | fold less potent than parental minihepcidin PR73 (human ferroportin-GFP; ratio of EC50 versus PR73): 12.5 × | plasma stability compared with PR73 [1]: slightly more resistant to plasma driven degradation
